The results in this text go back to ChEMBL document CHEMBL1122708, “Preparation and antibacterial activities of new 1,2,3-diazaborine derivatives and analogues” (1984).

SMILES strings stand for the structures. ≈ marks a conversion by molar mass, not a printed value. Some results are limits rather than exact numbers.

Experiment [1] concerns Escherichia coli. The experiment can be described thus: Antibacterial activity againist Escherichia coli 120 infected NMRI mice after peroral administration. Format: functional. Particulars: po. The gist of the method:
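ED50 in NMRI mice infected intraperitoneally with E. coli 120; compound given orally immediately and 5 h after infection.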

Experiment [2] deals with Salmonella typhimurium. The experiment can be described thus: Minimum inhibitory concentration of compound against Salmonella Typhimurium delta 119. The experiment is classed as functional, Salmonella enterica subsp. enterica serovar Typhimurium. The note with it: Salmonella enterica.
For experiment [3], the system named is Escherichia coli. The experiment can be described thus: Minimum inhibitory concentration of compound against Escherichia coli delta 120. Format: functional.
The test system of experiment [4] is Klebsiella pneumoniae. The experiment can be described thus: Minimum inhibitory concentration of compound against Klebsiella pneumoniae delta 217. Format: functional.
The test system of experiment [5] is Klebsiella aerogenes. The experiment can be described thus: Minimum inhibitory concentration of compound against Enterobacter aerogenes delta 220. The experiment is classed as functional.
In experiment [6] the test system is Proteus mirabilis. The experiment can be described thus: Minimum inhibitory concentration against Proteus mirabilis delta 89. Format: functional.
In experiment [7] the test system is Neisseria gonorrhoeae. The experiment can be described thus: Minimum inhibitory concentration of compound against Neisseria gonorrhoeae W2. Format: functional. The gist of the method: (§1)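 Agar dilution on Kellogg agar, 10⁶ colony forming units, incubated 20 h at 36 °C in 5% CO₂; MIC is the lowest concentration giving no visible growth.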
Experiment [8] concerns Neisseria gonorrhoeae. The experiment can be described thus: Minimum inhibitory concentration of compound against Neisseria gonorrhoeae AS 7720. The experiment is classed as functional. Put shortly:
as §1

The ED50 is the dose at which the effect has come halfway, by size or by number of responders. High values mean a need for a large dose, low ones an effect at a small dose. By MIC is commonly meant the least concentration at which growth counts as inhibited. Higher therefore signals weaker potency. In experiment [1], `Cc1ccc(S(=O)(=O)N2N=Cc3cc(N(C)C)ccc3B2O)cc1` displayed an ED50 above 300 mg/kg. Further, the minimum inhibitory concentration (MIC) in experiment [2] and in experiment [3] was above 50 µg/mL each time.
As to `Cc1ccc(S(=O)(=O)N2N=Cc3ccc(N(C)C)cc3B2O)cc1`, in experiment [1], the median effective dose (ED50) was determined as 100 mg/kg. The MIC in experiment [2] and in experiment [3] was above 50 µg/mL throughout.
With `O=S(=O)(c1cc(Cl)c(Cl)cc1Cl)N1N=Cc2c(F)cccc2B1O`, the median effective dose (ED50) in experiment [1] was above 300 mg/kg. Also, the MIC in experiment [2] is above 50 µg/mL; in experiment [3], above 50 µg/mL; in experiment [4], above 50 µg/mL; in experiment [5], above 50 µg/mL; in experiment [6] it was 25 µg/mL (≈ 61.4 µM).
Turning to `CC(=O)Nc1ccc(S(=O)(=O)N2N=Cc3sc(Br)cc3B2O)c(Cl)c1`, the ED50 in experiment [1] was found to be 208 mg/kg. The minimal inhibitory concentration (MIC) stood at 3.12 µg/mL (≈ 6.75 µM) in experiment [2]; 50 µg/mL (≈ 108 µM) in experiment [3]; 3.12 µg/mL (≈ 6.75 µM) in experiment [4]; 1 µg/mL (≈ 2.16 µM) in experiment [7]; 25 µg/mL (≈ 54 µM) in experiment [5]; 1 µg/mL (≈ 2.16 µM) in experiment [8]. In experiment [6], this compound displayed a minimum inhibitory concentration (MIC) of 6.25 µg/mL (≈ 13.5 µM).
In the case of `Cc1ccc2c(c1)C=NN(S(C)(=O)=O)B2O`, it took a dose of 42 mg/kg to reach the 50% effect level in experiment [1] (ED50). For the same compound, the MIC in experiment [2] was 12.5 µg/mL (≈ 52.5 µM); in experiment [3] it was 25 µg/mL (≈ 105 µM); in experiment [4], 6.25 µg/mL (≈ 26.3 µM); in experiment [7], above 8 µg/mL; in experiment [5] it was above 50 µg/mL; in experiment [8] it was above 8 µg/mL. Also, the MIC in experiment [6] is 25 µg/mL (≈ 105 µM).
Turning to `Cc1ccc(S(=O)(=O)N2N=Cc3c(Cl)cc(N(C)C)cc3B2O)cc1`, in experiment [1], the ED50 is above 300 mg/kg. The MIC in experiment [2] and in experiment [3] was above 50 µg/mL in each case.
Take `CCS(=O)(=O)N1N=Cc2sc(Br)cc2B1O`: the minimum inhibitory concentration (MIC) in experiment [2] was 3.12 µg/mL (≈ 9.66 µM); in experiment [3] it was 12.5 µg/mL (≈ 38.7 µM); in experiment [4] it was 3.12 µg/mL (≈ 9.66 µM); in experiment [7], 2 µg/mL (≈ 6.19 µM); in experiment [5], 12.5 µg/mL (≈ 38.7 µM); in experiment [8] it was 2 µg/mL (≈ 6.19 µM). In experiment [6], this compound displayed an MIC of 6.25 µg/mL (≈ 19.3 µM).
The compound `Cc1ccc(S(=O)(=O)N2N=Cc3cc(Cl)ccc3B2O)cc1` returned an ED50 in experiment [1] of around 20 mg/kg. The MIC is 3.12 µg/mL (≈ 9.32 µM) in experiment [2]; 25 µg/mL (≈ 74.7 µM) in experiment [3]; 6.25 µg/mL (≈ 18.7 µM) in experiment [4]; 2 µg/mL (≈ 5.98 µM) in experiment [7]; above 50 µg/mL in experiment [5]; 1 µg/mL (≈ 2.99 µM) in experiment [8]. This compound also displayed an MIC in experiment [6] of 3.12 µg/mL (≈ 9.32 µM).
In experiment [1], `CS(=O)(=O)N1N=Cc2sccc2B1O` displayed a median effective dose (ED50) of 113 mg/kg. Besides, the MIC in experiment [2] was above 50 µg/mL; in experiment [3] it was above 50 µg/mL; in experiment [4] it was above 50 µg/mL; in experiment [7], above 8 µg/mL; in experiment [5] it was above 50 µg/mL; in experiment [8], above 8 µg/mL. This compound also yielded a minimum inhibitory concentration (MIC) in experiment [6] above 50 µg/mL.
For the compound `O=S(=O)(c1cc(Cl)c(Cl)cc1Cl)N1N=Cc2cc(Br)ccc2B1O`, the median effective dose (ED50) in experiment [1] was above 300 mg/kg. Moreover, the minimum inhibitory concentration (MIC) in experiment [2] was above 50 µg/mL; in experiment [3] it was above 50 µg/mL; in experiment [4], 50 µg/mL (≈ 107 µM); in experiment [7], 8 µg/mL (≈ 17.1 µM); in experiment [5] it was above 50 µg/mL; in experiment [8], 1 µg/mL (≈ 2.14 µM). In experiment [6], this compound came in with a minimum inhibitory concentration (MIC) of 6.25 µg/mL (≈ 13.3 µM).
`Nc1ccc(S(=O)(=O)N2N=Cc3cc(Br)ccc3B2O)cc1`: in experiment [1], the 50% effective dose (ED50) is 16 mg/kg. Besides, the MIC came out at 3.12 µg/mL (≈ 8.21 µM) in experiment [2]; 10 µg/mL (≈ 26.3 µM) in experiment [3]; 1.56 µg/mL (≈ 4.1 µM) in experiment [4]; 2 µg/mL (≈ 5.26 µM) in experiment [7]; 25 µg/mL (≈ 65.8 µM) in experiment [5]; 1 µg/mL (≈ 2.63 µM) in experiment [8]. The minimal inhibitory concentration (MIC) in experiment [6] turned out to be 0.78 µg/mL (≈ 2.05 µM).
With `O=S(=O)(c1ccccc1Cl)N1N=Cc2sc(Br)cc2B1O`, in experiment [1], the median effective dose (ED50) turned out to be 39 mg/kg. For the same compound, the MIC in experiment [2] was determined as 3.12 µg/mL (≈ 7.69 µM); in experiment [3] it was 25 µg/mL (≈ 61.7 µM); in experiment [4], 1.56 µg/mL (≈ 3.85 µM); in experiment [7], 1 µg/mL (≈ 2.47 µM); in experiment [5] it was 25 µg/mL (≈ 61.7 µM); in experiment [8], 0.5 µg/mL (≈ 1.23 µM). The minimum inhibitory concentration (MIC) in experiment [6] was determined as 0.78 µg/mL (≈ 1.92 µM).
As for `CCCS(=O)(=O)N1N=Cc2cc(Cl)ccc2B1O`, the 50% effect level in experiment [1] (ED50) was put at a dose of 14 mg/kg. Further, the MIC in experiment [2] turned out to be 3.12 µg/mL (≈ 10.9 µM); in experiment [3] it was 10 µg/mL (≈ 34.9 µM); in experiment [4] it was 1.56 µg/mL (≈ 5.44 µM); in experiment [7], 2 µg/mL (≈ 6.98 µM); in experiment [5] it was 25 µg/mL (≈ 87.2 µM); in experiment [8], 2 µg/mL (≈ 6.98 µM). This compound displayed an MIC in experiment [6] of 2.5 µg/mL (≈ 8.72 µM).
In experiment [1], `O=S(=O)(c1ccccc1Cl)N1N=Cc2cc(Br)sc2B1O` returned a median effective dose (ED50) above 300 mg/kg. The MIC was above 50 µg/mL in experiment [2]; above 50 µg/mL in experiment [3]; above 50 µg/mL in experiment [4]; above 8 µg/mL in experiment [7]; above 50 µg/mL in experiment [5]; above 8 µg/mL in experiment [8]. Also, the MIC in experiment [6] was above 50 µg/mL.
On to `O=S(=O)(c1ccccc1)N1N=Cc2sc(Br)cc2B1O`, for which the median effective dose (ED50) in experiment [1] was around 20 mg/kg. Also, the MIC in experiment [2] was 0.78 µg/mL (≈ 2.1 µM); in experiment [3], 3.12 µg/mL (≈ 8.41 µM); in experiment [4], 0.78 µg/mL (≈ 2.1 µM); in experiment [7] it was 2 µg/mL (≈ 5.39 µM); in experiment [5], 12.5 µg/mL (≈ 33.7 µM); in experiment [8] it was 1 µg/mL (≈ 2.7 µM). The same compound had an MIC in experiment [6] of 1.56 µg/mL (≈ 4.2 µM).
Consider `CCc1cc2c(s1)B(O)N(S(=O)(=O)c1ccc(C)cc1)N=C2`, for which the ED50 in experiment [1] was 9 mg/kg. Further, the minimum inhibitory concentration (MIC) in experiment [2] was found to be 1.56 µg/mL (≈ 4.67 µM); in experiment [3] it was 6.25 µg/mL (≈ 18.7 µM); in experiment [4], 1.25 µg/mL (≈ 3.74 µM); in experiment [7] it was 0.5 µg/mL (≈ 1.5 µM); in experiment [5] it was 25 µg/mL (≈ 74.8 µM); in experiment [8] it was 0.25 µg/mL (≈ 0.748 µM). This compound had a minimum inhibitory concentration (MIC) in experiment [6] of 1.25 µg/mL (≈ 3.74 µM).
Take `CCCS(=O)(=O)N1N=Cc2sccc2B1O`: in experiment [1], the 50% effect level (ED50) was put at a dose of 28 mg/kg. Further, the MIC is 3.12 µg/mL (≈ 12.1 µM) in experiment [2]; 6.25 µg/mL (≈ 24.2 µM) in experiment [3]; 1.56 µg/mL (≈ 6.04 µM) in experiment [4]; 8 µg/mL (≈ 31 µM) in experiment [7]; 25 µg/mL (≈ 96.8 µM) in experiment [5]; 8 µg/mL (≈ 31 µM) in experiment [8]. This compound showed an MIC in experiment [6] of 25 µg/mL (≈ 96.8 µM).
For `Cc1ccc(S(=O)(=O)N2N=Cc3ccccc3B2O)cc1`, the 50% effective dose (ED50) in experiment [1] is around 25 mg/kg. For the same compound, the minimum inhibitory concentration (MIC) in experiment [2] is 6.25 µg/mL (≈ 20.8 µM); in experiment [3], 25 µg/mL (≈ 83.3 µM); in experiment [4] it was 3.12 µg/mL (≈ 10.4 µM); in experiment [7], 8 µg/mL (≈ 26.7 µM); in experiment [5], above 50 µg/mL; in experiment [8], 2 µg/mL (≈ 6.66 µM). Further, in experiment [6], it took 12.5 µg/mL (≈ 41.6 µM) to inhibit growth (MIC).
